# Screens (PubChem BioAssay)
# Most compounds without a hit are left out; they make up all but 2.5% or so of the library.
# SIAE inh – blocks human sialic acid acetylesterase | SIAE FP-Rh probe binding, fluorescence polarization | inhibition, % at 9.66 µM | 370,000 compounds, 0.69% hits;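 active = inhibition above a cutoff: mean of compounds within the control limits plus 3 SD of those, cut at about 17% in these data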;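 note: 0% = plate median of compound wells and 100% = probe without SIAE protein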
# HTRA1 inh – inhibitors of human serine peptidase HTRA1; recombinant HTRA1, FP-rhodamine activity-based probe, fluorescence polarization; 340,000 compounds, 0.5% hits; AID 504803; Q92743; inhibition, % at 5.96 µM; in the data active = inhibition above about 36%;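 note: 0% = enzyme with DMSO and 100% = wells lacking enzyme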
# PRMT1 FP inh – PRMT1 (human) inhibition, primary screen; inhibition, % at 2.79 µM; AID 652257; 370,000 compounds, 1.3% hits; recombinant PRMT1, activity-based probe fluorescence polarization;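 active = inhibition above about 21% made by adding two undisclosed values, limit read from the data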
# TCR CD3 inh – blocks the human TCR-CD3 interaction. TAMRA-labeled TCR probe fluorescence, biochemical. 360,000 compounds, 0.37% hits. AID 651800. inhibition, % at 9.4 µM;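 note: recombinant mutant TCR 2C K166C tagged with TAMRA read by polarization; 0% = receptor in buffer alone and 100% = receptor with positive control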
# mABHD4 FP – ABHD4 (mouse) inhibition, primary FP screen; Q8VD66; purified mABHD4, FP-Rh probe fluorescence polarization; inhibition, % at 8.92 µM; 370,000 compounds, 0.54% hits;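 active = inhibition exceeding the mean over every tested compound plus 3 SD, cut at about 30% in these data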;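 note: 0% = plate median of compound wells and 100% = S159A mutant with DMSO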
# Target sequence (Q8VD66 whole entry, looked up): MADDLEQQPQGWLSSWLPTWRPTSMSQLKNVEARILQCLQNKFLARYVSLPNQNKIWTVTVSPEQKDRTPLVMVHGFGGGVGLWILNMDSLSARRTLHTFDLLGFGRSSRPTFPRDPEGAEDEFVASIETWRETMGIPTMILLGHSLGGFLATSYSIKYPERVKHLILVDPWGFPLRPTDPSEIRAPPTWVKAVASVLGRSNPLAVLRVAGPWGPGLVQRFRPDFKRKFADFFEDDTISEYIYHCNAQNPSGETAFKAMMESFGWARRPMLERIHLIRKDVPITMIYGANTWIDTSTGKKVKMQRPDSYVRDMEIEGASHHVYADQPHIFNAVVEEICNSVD
#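 assay system = mABHD4 protein | compound dosing = single nominal dose of 8.92 µM, 0.89% DMSO final | read-out basis = percent inhibition of probe binding, normalized to plate controls | schedule = Enzyme–compound pre-incubation 45 min, then probe 60 min, both 25 °C | detection = fluorescence polarization, excitation 525 nm, emission 598 nm, BODIPY TMR filters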
# BSA probe FL – interferes with TAMRA-BSA probe, flagging TCR-CD3 hits | 1,200 compounds, 10% hits | TAMRA-labeled BSA probe fluorescence counterscreen | shares compounds with TCR CD3 inh | inhibition, % at 9.4 µM; in the data active = inhibition above about 23%;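 note: 0% = buffer low control and 100% = reference high control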
# TCR-CD3 inh conf – TCR-CD3 interaction inhibition, confirmation; inhibition, % at 9.4 µM; TAMRA-labeled TCR probe fluorescence binding assay; 1,200 compounds, 48% hits; shares compounds with TCR CD3 inh
# * hit, by the source's call; · = not tested or not shown; ! = repeats disagree. Cut-off read from the data, not from the text of the source, unless noted: active = inhibition above about 19%; inactive = the rest.
SMILES,SIAE inh,HTRA1 inh,PRMT1 FP inh,TCR CD3 inh,mABHD4 FP,BSA probe FL,TCR-CD3 inh conf
COc1ccc(NC(=O)CSCC(=O)Nc2sccc2C#N)cc1,6,11,6,21*,23,9,5
Cc1[nH]c2ccccc2c1CC(=O)Nc1ccc(Nc2ccccc2)cc1,15,·,9,-10,11,·,·
COc1ccccc1N(C)S(=O)(=O)c1ccc(Cl)c(C(=O)NNC(=O)c2ccccc2O)c1,-4,34,-1,32*,2,-10,25*
COc1ccc(CN2C[C@@H](CO)O[C@@H](n3cnc4c(NCc5cc(OC)c(OC)c(OC)c5)ncnc43)C2)cc1,2,·,9,0,0,·,·
COc1ccc2c(c1)sc(N)[n+]2Cc1cc(C)cc2cccnc12,-8,-1,2,-1,2,·,·
Cc1ccc(-c2nn(-c3ccccc3)cc2C(=O)Nc2ccc(C)c(S(=O)(=O)N3CCOCC3)c2)cc1,-7,-32,-2,69*,-12,30*,60*
O=C(CCl)NNC(=O)c1c(O)c2ccccc2[nH]c1=O,0,21,6,66*,-4,-7,50*
CC1CN(c2nc3ccccc3nc2SCC(=O)N2CCN(S(=O)(=O)c3ccccc3)CC2)CC(C)O1 (stereo not given),-5,·,2,·,-3,·,·
CCc1ccc(NC(=O)CC2C(=O)N(c3ccc(C)cc3)C(=O)N2C2CC2)cc1 (stereo not given),3,-5,-2,5,-9,·,·
C=CCn1c(=NC(=O)c2ccc(S(=O)(=O)N3CCc4ccccc4C3)cc2)sc2cc(S(N)(=O)=O)ccc21,-61,-78,1,31*,-38,13,31*
O=C(N/N=C/c1c(Cl)nc2ccccn2c1=O)c1cccnc1,-2,7,6,29*,13,-6,6
COCCOC(=O)N(C)C[C@@H]1OCCCC[C@H](C)Oc2ccc(NC(=O)Nc3ccccc3)cc2C(=O)N([C@@H](C)CO)C[C@H]1C,0,·,-4,·,2,·,·
CC1(C)CC(=O)C2=C(C1)Nc1ccccc1S2,2,5,15,-7,7,·,·
CCOc1ccc(NC(=O)CN(C)C(=O)c2cccnc2Sc2ccc(C)c(C)c2)cc1OCC,-2,4,-2,-2,-4,·,·
O=C1C=C(Nc2ccccc2)c2ccccc2C1=O,3,2,6,-1,12,·,·
Cc1ccc(CC2(c3ccccc3)NC(=O)NC2=O)cc1 (stereo not given),-8,2,11,4,-4,·,·
CCN(CC)S(=O)(=O)c1cccc(C(=O)N/N=C(\C)c2ccc(O)cc2O)c1,11,21,2,41*,21,-19,44*
Cn1c(=O)c(C(=O)NNC(=O)c2ccccc2F)c(O)c2ccccc21,2,-5,0,33*,0,0,28*
CN(CC1CCOCC1)C(=O)CC1C(=O)NCCN1Cc1cccc(C(F)(F)F)c1 (stereo not given),7,4,3,-3,-3,·,·
COc1ccc(OCC(=O)N2CCC(n3nccc3NC(=O)C3CC3)CC2)cc1,-1,3,-1,21*,-3,10,9
CC(C)(CO)NCC(O)Cn1cc(C=O)c2ccccc21 (stereo not given),0,2,-1,0,2,·,·
O=C(NNC(=O)c1c(O)c2ccccc2[nH]c1=O)c1ccccc1Br,-3,5,-1,27*,3,-11,14
COC(=O)C1=C(CSc2nc3c(cc2C#N)CN(C)CC3)OC(N)=C(C#N)C1c1ccc(F)cc1 (stereo not given),7,19,13,20*,14,-3,0
COc1ccc(NC(=O)C2=CC(c3ccc(OC)cc3)=NS(=O)(=O)N2C)cc1,-8,-14,1,-1,-12,·,·
COc1c(-c2ccc(O)cc2)oc2cc(O)cc(O)c2c1=O,6,6,1,32*,-2,-7,15
O=C(Nc1nc(-c2ccco2)c(-c2ccco2)s1)c1cnccn1,14,·,37*,38*,23,0,15
O=C(NC(NC(=S)Nc1cccc(Cl)c1)C(Cl)(Cl)Cl)OCc1ccccc1 (stereo not given),-19,-85,1,24*,-122,6,4
